Several values for one entry are separate records, joined by “and”; a condition that tells them apart may be missing. Identical values can stand only once. Values belong to the compound of their own block, whether it stands above or below them.
What was measured:
[1] = In vitro inhibitory activity against Phosphatidylinositol 3-Kinase
How it was run: (§1)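 Purified PI 3-kinase from bovine brain was used as the enzyme source. Results are reported as IC50 values.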

[2] = test system: Mus musculus; assay: In vivo inhibition of tumor growth in C3H Mammary model was evaluated at dose 0.50 mg/kg peroral administration; assay type: functional; details: route oral
How it was run: (§2)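 Murine tumours were serially passaged as tumour fragments, implanted s.c. by trochar in the axillary region. Daily oral dosing began 1 day after implant, as a suspension in 2.5% emulphor EL-620 in 0.9% NaCl. There were 10 randomized mice per group. Tumours were measured by caliper the day after the last dose, with weight = length × width² × 0.5. Inhibition was 100 × (1 − mean treated/mean control weight). A group was toxic if lethality was >25%.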

[3] = test system: Mus musculus; assay: In vivo inhibition of tumor growth in C3H Mammary model was evaluated at dose 1.0 mg/kg peroral administration; assay type: functional; details: route oral; how it was run: as §2
[4] = test system: Mus musculus; assay: In vivo inhibition of tumor growth in C3H Mammary model was evaluated at dose 10 mg/kg peroral administration; assay type: functional; details: route oral
How it was run: (§3)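 Murine C3H mammary tumour fragments were implanted subcutaneously by trochar in the axillary region, in groups of 10 randomized mice. Oral dosing started 1 day after implant, daily ×10, as a suspension in 2.5% emulphor EL-620 in 0.9% NaCl (water for one analog). Tumour weight, calculated as length×width²×0.5 from calipers, was measured the day after the last dose. Percent inhibition was calculated versus controls. Groups with >25% lethality were scored toxic.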

[5] = test system: Mus musculus; assay: In vivo inhibition of tumor growth in C3H Mammary model was evaluated at dose 5.0 mg/kg peroral administration; range is 60-79%; assay type: functional; details: route oral; how it was run: as §3
[6] = Inhibition of Phosphatidylinositol 3-Kinase; how it was run: as §1
[7] = test system: Homo sapiens; assay: In vivo inhibition of tumor growth in CX-1 colon model was evaluated at dose 1.50 mg/kg peroral administration; assay type: functional; details: route oral
How it was run: (§4)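 Human xenograft fragments were implanted s.c. via trochar in the axillary region of mice. Daily oral dosing began 7 days after implant, as a suspension in 2.5% emulphor EL-620 in 0.9% NaCl. There were 10 randomized mice per group. Tumours were measured by caliper 5 days after the last dose, with weight = length × width² × 0.5. Inhibition was 100 × (1 − treated/control mean weight), and toxic meant lethality >25%.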

[8] = test system: Mus musculus; assay: In vivo inhibition of tumor growth in C-26 colon model was evaluated dose 1.50 mg/kg peroral administration; assay type: functional; details: route oral; how it was run: as §2
[9] = test system: Homo sapiens; assay: In vivo inhibition of tumor growth in CX-1 colon model was evaluated at dose 0.75 mg/kg peroral administration; assay type: functional; details: route oral; how it was run: as §4
[10] = test system: Homo sapiens; assay: In vivo inhibition of tumor growth in IGROV1 ovarian model was evaluated at dose 1.50 mg/kg peroral administration; assay type: functional; details: IGROV-1, route oral
How it was run: (§5)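 HC1 colon and IGROV1 ovarian xenografts were implanted s.c. as fragments by axillary trochar. Daily oral dosing started 14 days after implant, as a suspension in 2.5% emulphor EL-620/0.9% NaCl. Groups were 10 randomized mice.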

[11] = test system: Mus musculus; assay: In vivo inhibition of tumor growth in M-5076 ovarian model was evaluated at dose 0.75 mg/kg peroral administration; assay type: functional; details: M5076, route oral
How it was run: (§6)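 For the murine M-5076 ovarian tumour, fragments were implanted s.c. by trochar in the axilla. Daily oral dosing began 5 days after implant, as a suspension in 2.5% emulphor EL-620/0.9% NaCl. There were 10 randomized mice per group.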

[12] = test system: Homo sapiens; assay: In vivo inhibition of tumor growth in GC3 colon model was evaluated at dose 0.38 mg/kg peroral administration; assay type: functional; details: route oral; how it was run: as §4
[13] = test system: Homo sapiens; assay: In vivo inhibition of tumor growth in HC1 colon model was evaluated at dose 1.50 mg/kg peroral administration; assay type: functional; details: route oral; how it was run: as §5
[14] = test system: Mus musculus; assay: In vivo inhibition of tumor growth in Lewis lung model was evaluated at dose 1.50 mg/kg peroral administration; assay type: functional; details: route oral; how it was run: as §2
[15] = test system: Mus musculus; assay: In vivo inhibition of tumor growth in Lewis lung model was evaluated at dose 0.75 mg/kg peroral administration; assay type: functional; details: route oral; how it was run: as §2
[16] = test system: Mus musculus; assay: In vivo inhibition of tumor growth in C3H Mammary model was evaluated at dose 1.25 mg/kg peroral administration; range is 60-79%; assay type: functional; details: route oral; how it was run: as §2
[17] = test system: Homo sapiens; assay: In vivo inhibition of tumor growth in VRC5 colon model was evaluated at dose 1.50 mg/kg peroral administration; assay type: functional; details: route oral
[18] = test system: Homo sapiens; assay: In vivo inhibition of tumor growth in BXPC-3 pancreatic model was evaluated at dose 1.50 mg/kg peroral administration; assay type: functional; details: route oral; how it was run: as §4
[19] = test system: Mus musculus; assay: IIn vivo inhibition of tumor growth in B-16 melanoma model was evaluated by inhibition of tumor growth at dose 0.75 mg/kg peroral administration; assay type: functional; details: B16, route oral; how it was run: as §2
[20] = test system: Mus musculus; assay: In vivo inhibition of tumor growth in 6C3HED lymphosarcomal was evaluated at dose 1.50 mg/kg peroral administration; assay type: functional; details: route oral; how it was run: as §2
[21] = test system: Homo sapiens; assay: In vivo toxicity against PI 3-Kinase in GC3 colon model was evaluated by inhibition of tumor growth at dose 0.75 mg/kg peroral administration; assay type: functional; details: route oral; how it was run: as §4
[22] = test system: Homo sapiens; assay: In vivo inhibition of tumor growth in PACA-2 pancreatic model was evaluated at dose 0.75 mg/kg peroral administration; assay type: functional; details: route oral; how it was run: as §4
[23] = test system: Mus musculus; assay: In vivo inhibition of tumor growth in 6C3HED lymphosarcomal was evaluated at dose 0.75 mg/kg peroral administration; assay type: functional; details: route oral; how it was run: as §2
[24] = test system: Homo sapiens; assay: In vivo inhibition of tumor growth in BXPC-3 pancreatic model was evaluated at dose 0.75 mg/kg peroral administration; range is 60-79%; assay type: functional; details: route oral; how it was run: as §4
[25] = test system: Homo sapiens; assay: In vivo inhibition of tumor growth in HC1 colon model was evaluated at dose 0.75 mg/kg peroral administration; assay type: functional; details: route oral; how it was run: as §5
[26] = test system: Homo sapiens; assay: In vivo inhibition of tumor growth in LX-1 lung model was evaluated at dose 0.38 mg/kg peroral administration; assay type: functional; details: route oral; how it was run: as §4
[27] = test system: Mus musculus; assay: In vivo inhibition of tumor growth in X-5563 plasma cell myeloma model was evaluated at dose 1.25 mg/kg peroral administration; assay type: functional; details: route oral
[28] = test system: Mus musculus; assay: In vivo inhibition of tumor growth B-16 melanoma model was evaluated at dose 1.50 mg/kg peroral administration; assay type: functional; details: B16, route oral; how it was run: as §2
[29] = test system: Homo sapiens; assay: In vivo inhibition of tumor growth in MX-1 mammary model was evaluated at dose 0.75 mg/kg peroral administration; assay type: functional; details: route oral
[30] = test system: Homo sapiens; assay: In vivo inhibition of tumor growth MX-1 mammary model was evaluated at dose 1.50 mg/kg peroral administration; assay type: functional; details: route oral
[31] = test system: Mus musculus; assay: In vivo inhibition of tumor growth in C3H Mammary model was evaluated at dose 2.50 mg/kg peroral administration; assay type: functional; details: route oral; how it was run: as §2
[32] = test system: Homo sapiens; assay: In vivo inhibition of tumor growth in VRC5 colon model was evaluated at dose 0.75 mg/kg peroral administration; assay type: functional; details: route oral
[33] = test system: Homo sapiens; assay: In vivo inhibition of tumor growth in PANC-1 pancreatic model was evaluated at dose 0.75 mg/kg peroral administration; assay type: functional; details: route oral; how it was run: as §4
[34] = test system: Mus musculus; assay: In vivo inhibition of tumor growth in M-5076 ovarian model was evaluated at dose 1.50 mg/kg peroral administration; assay type: functional; details: M5076, route oral; how it was run: as §6
[35] = test system: Homo sapiens; assay: In vivo inhibition of tumor growth IGROV1 ovarian model was evaluated at dose 0.75 mg/kg peroral administration; assay type: functional; details: IGROV-1, route oral; how it was run: as §5
[36] = test system: Homo sapiens; assay: In vivo inhibition of tumor growth in PACA-2 pancreatic model was evaluated at dose 1.50 mg/kg peroral administration; assay type: functional; details: route oral; how it was run: as §4
[37] = test system: Homo sapiens; assay: In vivo inhibition of tumor growth in LX-1 lung model was evaluated at dose 0.75 mg/kg peroral administration; assay type: functional; details: route oral; how it was run: as §4
[38] = test system: Mus musculus; assay: In vivo inhibition of tumor growth in C-26 colon model was evaluated dose 0.75 mg/kg peroral administration; assay type: functional; details: route oral; how it was run: as §2
[39] = test system: Homo sapiens; assay: In vivo inhibition of tumor growth PANC-1 pancreatic model was evaluated at dose 1.50 mg/kg peroral administration; assay type: functional; details: route oral; how it was run: as §4

SMILES: COC[C@H]1OC(=O)c2coc3c2[C@@]1(C)C1=C(C3=O)[C@@H]2CC[C@H](O)[C@@]2(C)C[C@H]1OC(C)=O
IC50 [1]: 0.5 nM | inhibition in vivo at 0.5 mg/kg [2]: < 60% | inhibition in vivo at 1 mg/kg [3]: > 25%

SMILES: CC/N=C/C1=C(O)O[C@H](COC)[C@@]2(C)C1=C(O)C(=O)C1=C2[C@H](OC(C)=O)C[C@]2(C)C(=O)CC[C@@H]12
IC50 [1]: > 500 nM

SMILES: COC[C@H]1OC(=O)c2coc3c2[C@@]1(C)C1=C(C3=O)[C@@H]2CC=C(OC(C)=O)[C@@]2(C)C[C@H]1OC(C)=O
IC50 [1]: 59 nM

SMILES: CCC/N=C\C1=C(O)O[C@H](COC)[C@@]2(C)C1=C(O)C(=O)C1=C2[C@H](OC(C)=O)C[C@]2(C)C(=O)CC[C@@H]12
IC50 [1]: > 500 nM

SMILES: CCN(/C=C1\C(=O)O[C@H](COC)[C@@]2(C)C1=C(O)C(=O)C1=C2[C@H](OC(C)=O)C[C@]2(C)C(=O)CC[C@@H]12)CC
inhibition in vivo at 10 mg/kg [4]: > 25% | inhibition in vivo at 5 mg/kg [5]: 79% | IC50 [6]: 80 nM

SMILES: COC[C@H]1OC(=O)c2coc3c2[C@@]1(C)C1=C(C3=O)[C@@H]2CCC(=O)[C@@]2(C)C[C@H]1OC(C)=O [WORTMANNIN]
inhibition in vivo at 1.5 mg/kg [7]: > 25% | inhibition in vivo at 1.5 mg/kg [8]: > 25% | inhibition in vivo at 0.75 mg/kg [9]: < 60% | inhibition in vivo at 1.5 mg/kg [10]: > 25% | inhibition in vivo at 0.75 mg/kg [11]: < 60% | inhibition in vivo at 0.38 mg/kg [12]: > 25% | inhibition in vivo at 1.5 mg/kg [13]: > 25% | inhibition in vivo at 1.5 mg/kg [14]: > 25% | inhibition in vivo at 0.75 mg/kg [15]: < 60% | inhibition in vivo at 1.25 mg/kg [16]: 79% | inhibition in vivo at 1.5 mg/kg [17]: > 25% | inhibition in vivo at 1.5 mg/kg [18]: > 25% | inhibition in vivo at 0.75 mg/kg [19]: < 60% | inhibition in vivo at 1.5 mg/kg [20]: > 25% | IC50 [1]: 4.2 nM | inhibition in vivo at 0.75 mg/kg [21]: > 25% | inhibition in vivo at 0.75 mg/kg [22]: < 60% | inhibition in vivo at 0.75 mg/kg [23]: < 60% | inhibition in vivo at 0.75 mg/kg [24]: 79% | inhibition in vivo at 0.75 mg/kg [25]: < 60% | inhibition in vivo at 0.38 mg/kg [26]: < 60% | Inhibition [27]: <60% and >25% | inhibition in vivo at 1.5 mg/kg [28]: > 25% | inhibition in vivo at 0.75 mg/kg [29]: < 60% | inhibition in vivo at 1.5 mg/kg [30]: > 25% | inhibition in vivo at 2.5 mg/kg [31]: > 25% | inhibition in vivo at 0.75 mg/kg [32]: < 60% | inhibition in vivo at 0.75 mg/kg [33]: < 60% | inhibition in vivo at 1.5 mg/kg [34]: > 25% | inhibition in vivo at 0.75 mg/kg [35]: < 60% | inhibition in vivo at 1.5 mg/kg [36]: > 25% | inhibition in vivo at 0.75 mg/kg [37]: > 25% | inhibition in vivo at 0.75 mg/kg [38]: < 60% | inhibition in vivo at 1.5 mg/kg [39]: > 25%

The remaining lines, values ahead:

IC50 [1]: > 500 nM
SMILES: COC[C@H]1OC(=O)c2c(C)oc3c2[C@@]1(C)C1=C(C3=O)[C@@H]2CCC(=O)[C@@]2(C)C[C@H]1OC(C)=O

IC50 [1]: 271 nM
SMILES: COC[C@H]1OC(=O)C2=CCOC3=C2[C@@]1(C)C1=C(C3=O)[C@@H]2CCC(=O)[C@@]2(C)C[C@H]1OC(C)=O

IC50 [1]: > 500 nM
SMILES: COC[C@H]1OC(=O)C23CC2COC2=C3[C@@]1(C)C1=C(C2=O)[C@@H]2CCC(=O)[C@@]2(C)C[C@H]1OC(C)=O (stereo partly specified)
